The values below come from ChEMBL document CHEMBL4028833, “Novel non-trimethoxylphenyl piperlongumine derivatives selectively kill cancer cells” (Bioorg Med Chem Lett, 2017).

One test has as its system A549. In words: Antiproliferative activity against human A549 cells after 72 hrs by MTT assay. The format is functional, cell-based. The following applies: A549, 72 h. Put shortly:
(§1)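 Cell growth inhibition was read by MTT assay, and IC50 values were reported.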
(In general: Formazan colour is commonly taken as a measure of viable cells.)

Another test concerns SK-HEP1. In words: Antiproliferative activity against human SKHEP1 cells after 72 hrs by MTT assay. The following applies: SK-HEP1, 72 h. The format is functional, cell-based. Put shortly:
as §1

Test [1] concerns HCT-116. In words: Antiproliferative activity against human HCT116 cells after 72 hrs by MTT assay. The format is functional, cell-based. The note with it: HCT-116, 72 h. Put shortly: as §1
Another test has as its system U2OS. In words: Antiproliferative activity against human U2OS cells after 72 hrs by MTT assay. The format is functional, cell-based. Put shortly: as §1
The test system of test [2] is SAOS-2. In words: Antiproliferative activity against human Saos2 cells after 72 hrs by MTT assay. The test is classed as functional, cell-based. The following applies: SAOS-2, 72 h. Put shortly:
as §1

The test system of the next test is WI-38. In words: Cytotoxicity against human W138 cells after 72 hrs by MTT assay. The note with it: WI-38, 72 h. The format is cell-based. Put shortly:
as §1

The next test has as its system MDA-MB-231. In words: Antiproliferative activity against human MDA-MB-231 cells after 72 hrs by MTT assay. The following applies: MDA-MB-231, 72 h. The test is classed as functional, cell-based. Put shortly: as §1
The subject of test [3] is SAOS-2. In words: Induction of apoptosis in human Saos2 cells at 1 uM after 24 hrs by annexin V-FITC/propidium iodide staining-based flow cytometric method. The test is classed as functional. An outline of the steps: (§2)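 Apoptosis was scored by fluorescence-activated cell sorting after 24 h treatment of HCT-116 and Saos-2 cells, with DMSO controls. Cell morphology was also examined. The percentage of apoptotic cells was reported at 1 and 5 μM.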

In test [4] the test system is HCT-116. In words: Cell cycle arrest in human HCT116 cells assessed as accumulation at S phase 1 to 5 uM after 24 hrs by propidium iodide staining based flow cytometric method. The test is classed as functional. Background: In flow cytometry, cells or beads pass a laser one at a time.
The test system of test [5] is SAOS-2. In words: Cell cycle arrest in human Saos2 cells assessed as accumulation at G2/M phase at 1 to 5 uM after 24 hrs by propidium iodide staining based flow cytometric method. The format is functional.
The subject of test [6] is HCT-116. In words: Cell cycle arrest in human HCT116 cells assessed as accumulation at G0/G1 phase at 1 to 5 uM after 24 hrs by propidium iodide staining based flow cytometric method. The test is classed as functional.
Test [7] concerns SAOS-2. In words: Cell cycle arrest in human Saos2 cells assessed as accumulation at S phase at 1 to 5 uM after 24 hrs by propidium iodide staining based flow cytometric method. The test is classed as functional.
Test [8] has as its system HCT-116. In words: Cell cycle arrest in human HCT116 cells accumulation at G0/G1 phase at 1 to 5 uM after 24 hrs by propidium iodide staining based flow cytometric method.
Test [9] relates to HCT-116. In words: Induction of apoptosis in human HCT116 cells after 24 hrs by annexin V-FITC/propidium iodide staining-based flow cytometric method. The test is classed as functional, cell-based. An outline of the steps:
as §2

The subject of test [10] is SAOS-2. In words: Induction of apoptosis in human Saos2 cells at 5 uM after 24 hrs by annexin V-FITC/propidium iodide staining-based flow cytometric method. The test is classed as functional. An outline of the steps: as §2
For test [11], the system named is HCT-116. In words: Induction of reactive oxygen species generation in human HCT116 cells at 10 uM after 1 hr by DCFH-DA dye-based fluorescence microscopic analysis. The test is classed as functional, cell-based. An outline of the steps: (§3)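 ROS was imaged by fluorescence microscopy in HCT-116 and Saos-2 cells after 1 h treatment at 10 μM. DMSO-treated cells served as the control.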

Test [12] concerns SAOS-2. In words: Induction of apoptosis in human Saos2 cells after 24 hrs by annexin V-FITC/propidium iodide staining-based flow cytometric method. The format is functional, cell-based. An outline of the steps: as §2
For test [13], the system named is SAOS-2. In words: Induction of reactive oxygen species generation in human Saos2 cells at 10 uM after 1 hr by DCFH-DA dye-based fluorescence microscopic analysis relative to control. The test is classed as functional. Put shortly:
as §3

Test [14] deals with SAOS-2. In words: Induction of reactive oxygen species generation in human Saos2 cells at 1 to 5 uM after 1 to 3 hrs by DCFH-DA dye-based fluorescence microscopic analysis. The test is classed as functional, cell-based. Put shortly:
(§4)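 Cellular ROS was imaged by fluorescence microscopy in HCT-116 and Saos-2 cells. Cells were treated at 1, 5 and 10 μM for 1 h and 3 h, with a DMSO control.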

For test [15], the system named is HCT-116. In words: Induction of apoptosis in human HCT116 cells at 5 uM after 24 hrs by annexin V-FITC/propidium iodide staining-based flow cytometric method. The format is functional. An outline of the steps: as §2
In test [16] the test system is HCT-116. In words: Induction of apoptosis in human HCT116 cells at 1 uM after 24 hrs by annexin V-FITC/propidium iodide staining-based flow cytometric method. The test is classed as functional. Put shortly:
as §2

For test [17], the system named is HCT-116. In words: Induction of reactive oxygen species generation in human HCT116 cells at 1 to 10 uM by DCFH-DA dye-based fluorescence microscopic analysis. The format is functional, cell-based. The following applies: TDE = time-dependent effect. An outline of the steps: as §4
The subject of test [18] is HCT-116. In words: Cell cycle arrest in human HCT116 cells assessed as accumulation at G0/G1 phase after 24 hrs by propidium iodide staining based flow cytometric method. The test is classed as functional.
Test [19] relates to SAOS-2. In words: Induction of reactive oxygen species generation in human Saos2 cells at 1 to 10 uM DCFH-DA dye-based fluorescence microscopic analysis. The test is classed as functional, cell-based. The note with it: TDE = time-dependent effect. Put shortly:
as §4

Test [20] concerns HCT-116. In words: Induction of reactive oxygen species generation in human HCT116 cells at 1 to 5 uM after 1 to 3 hrs by DCFH-DA dye-based fluorescence microscopic analysis. The test is classed as functional, cell-based. An outline of the steps:
as §4

Broadly, the pIC50 is the negative decadic logarithm of the IC50, by convention in mol/L.

pIC50: −log10 of the molar value. The source made the active and inactive calls. The calls are words filed in the database; no cut-off is given here. Bounds are passed on as bounds.

`O=C(/C=C/c1ccoc1)N1CCC=C(Cl)C1=O`: the pIC50 with A549 was 4.96; in the test on SK-HEP1, 5.56; in the test with HCT-116 [1], 5.36; in the test on U2OS it was 5.65; with SAOS-2 [2] it was 5.94; with WI-38, less than 4.00. Further, the pIC50 with MDA-MB-231 is 5.30.
Turning to `COc1cc(/C=C/C(=O)N2CCC=CC2=O)cc(OC)c1OC` [PIPLARTINE], the negative logarithm of the IC50 (pIC50) in the test with A549 is 5.16; in the test with SK-HEP1 it was 4.88; in the test with HCT-116 [1], 5.13; with U2OS it was 5.02; in the test with SAOS-2 [2], 5.14; with WI-38 it was less than 4.00. The pIC50 with MDA-MB-231 was 4.97. Further, the Activity in the test on SAOS-2 [3] is 26%; with HCT-116 [9], “Dose-dependent effect”; with SAOS-2 [10], 33%; with SAOS-2 [12], “Dose-dependent effect”. For the same compound, the result in the test on HCT-116 [4], in the test with HCT-116 [6], in the test with HCT-116 [8] and in the test with HCT-116 [11] was Active. Also, the outcome with SAOS-2 [5] and with SAOS-2 [7] was inactive.
Consider `O=C(/C=C/c1ccccc1)N1CCC=C(Cl)C1=O`, for which, in the test with SAOS-2 [13], the “fold change (FC)” value amounted to 2. Moreover, the pIC50 in the test with A549 was 5.39; in the test with SK-HEP1, 6.15; with HCT-116 [1], 5.78; with U2OS it was 5.93; in the test on SAOS-2 [2], 7.96; with WI-38, 4.07. The pIC50 in the test on MDA-MB-231 was 5.78. The outcome with SAOS-2 [14], in the test on HCT-116 [4], in the test on HCT-116 [11] and in the test on HCT-116 [20] was Active. The Activity in the test on SAOS-2 [3] is 12.7%; in the test on HCT-116 [15] it was 17%; with HCT-116 [16] it was 16%; in the test with HCT-116 [17], “Tde”; in the test with HCT-116 [18] it was “Dose-dependent effect”; with SAOS-2 [19], “Tde”. Besides, the Activity result in the test on HCT-116 [9] is “Dose-dependent effect”; in the test with SAOS-2 [10] it was 21.5%; in the test on SAOS-2 [12], “Dose-dependent effect”. Besides, the outcome in the test on SAOS-2 [5] and with SAOS-2 [7] was inactive.
`O=C1C(Br)=CCCN1C(=O)c1cnc2ccccc2c1`: the pIC50 was less than 4.00 in the test on A549; 4.12 in the test with SK-HEP1; less than 4.00 with HCT-116 [1]; 4.01 in the test on U2OS; 4.57 in the test on SAOS-2 [2]; less than 4.00 with WI-38. The same compound showed a pIC50 in the test with MDA-MB-231 of less than 4.00.
As for `O=C(/C=C/c1ccco1)N1CCC=C(Cl)C1=O`, the pIC50 in the test with A549 is 5.08; in the test on SK-HEP1, 5.90; in the test on HCT-116 [1], 5.35; with U2OS, 5.83; in the test with SAOS-2 [2], 6.55; in the test with WI-38, less than 4.00. The pIC50 in the test on MDA-MB-231 is 5.26.
With `O=C(/C=C/c1cccnc1)N1CCC=C(Cl)C1=O`, in the test on SAOS-2 [13], the “fold change (FC)” value is 2. Further, the pIC50 in the test on A549 was 5.53; in the test on SK-HEP1, 5.72; with HCT-116 [1], 5.63; with U2OS, 5.78; in the test on SAOS-2 [2], 6.28; in the test on WI-38, 4.33. In the test with MDA-MB-231, this compound had a pIC50 of 5.53. For the same compound, the result with HCT-116 [11] was Active.
`O=C1C(Cl)=CCCN1C(=O)c1ccncc1`: the pIC50 is less than 4.00 in the test with A549; less than 4.00 with SK-HEP1; less than 4.00 in the test on HCT-116 [1]; less than 4.00 in the test with U2OS; 4.05 in the test with SAOS-2 [2]; less than 4.00 in the test on WI-38. Besides, the pIC50 in the test with MDA-MB-231 was less than 4.00.
For the compound `O=C1C(Cl)=CCCN1C(=O)c1ccco1`, the pIC50 was 4.73 with A549; 4.87 in the test with SK-HEP1; 5.23 in the test with HCT-116 [1]; 5.07 in the test on U2OS; 5.41 with SAOS-2 [2]; less than 4.00 in the test on WI-38. This compound also showed a pIC50 in the test on MDA-MB-231 of 4.72.
For the compound `O=C1C(Cl)=CCCN1C(=O)c1cnc2ccccc2c1`, the pIC50 in the test with A549 was 4.97; with SK-HEP1, 5.45; in the test with HCT-116 [1], 4.99; with U2OS, 5.18; with SAOS-2 [2], 5.53; in the test with WI-38, less than 4.00. This compound also gave a negative-log IC50 (pIC50) in the test with MDA-MB-231 of 5.06.
As to `O=C(C#Cc1ccccc1)N1CCC=C(Cl)C1=O`, the “fold change (FC)” value in the test with SAOS-2 [13] stood at 2. The pIC50 in the test with A549 is 5.10; in the test on SK-HEP1, 5.92; in the test with HCT-116 [1] it was 6.04; in the test on U2OS, 5.95; in the test with SAOS-2 [2] it was 6.38; with WI-38, less than 4.00. For the same compound, the pIC50 in the test on MDA-MB-231 was 5.76. The outcome in the test on HCT-116 [11] was inactive.
Regarding `O=C(/C=C/C(=O)N1CCC=C(Cl)C1=O)N1CCC=C(Cl)C1=O`, the pIC50 was 5.07 with A549; 5.40 with SK-HEP1; 5.38 with HCT-116 [1]; 5.14 with U2OS; 6.09 in the test with SAOS-2 [2]; 4.05 in the test with WI-38. This compound also gave a negative logarithm of the IC50 (pIC50) with MDA-MB-231 of 5.30.
On to `O=C1C(Cl)=CCCN1C(=O)C1CC1c1ccccc1` (stereo unspecified), for which the pIC50 was 4.07 with A549; 4.14 in the test on SK-HEP1; 4.19 with HCT-116 [1]; 4.17 in the test with U2OS; 4.63 in the test with SAOS-2 [2]; less than 4.00 in the test on WI-38. Moreover, the pIC50 in the test on MDA-MB-231 was 4.19.
As for `O=C1C(Cl)=CCCN1C(=O)c1cccnc1`, the pIC50 in the test on A549 was 5.06; in the test with SK-HEP1 it was 5.32; with HCT-116 [1] it was 5.42; in the test with U2OS it was 5.25; in the test on SAOS-2 [2], 5.59; in the test with WI-38 it was 4.51. The pIC50 in the test with MDA-MB-231 was 5.32.
